Hits are enriched below; roughly 2.4% of the tested compounds scored in any of these assays.
Neddylation inh: inhibitors of cullin neddylation, primary screen, biochemical, TR-FRET, uHTS, NAE and Ubc12; inhibition, % at 25 µM; 0.58% of 360,000 active; AID 651699, 2012; NEDD8-conjugating enzyme Ubc12 (Homo sapiens) + NEDD8-activating enzyme E1 regulatory …; in the data active means inhibition above about 36%
Target sequence (P61081 whole entry, looked up): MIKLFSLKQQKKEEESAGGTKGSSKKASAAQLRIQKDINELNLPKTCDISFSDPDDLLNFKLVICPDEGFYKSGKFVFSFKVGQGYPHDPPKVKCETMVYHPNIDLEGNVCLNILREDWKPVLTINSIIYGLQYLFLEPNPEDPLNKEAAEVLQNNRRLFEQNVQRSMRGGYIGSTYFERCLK
Target sequence (Q13564 whole entry, looked up): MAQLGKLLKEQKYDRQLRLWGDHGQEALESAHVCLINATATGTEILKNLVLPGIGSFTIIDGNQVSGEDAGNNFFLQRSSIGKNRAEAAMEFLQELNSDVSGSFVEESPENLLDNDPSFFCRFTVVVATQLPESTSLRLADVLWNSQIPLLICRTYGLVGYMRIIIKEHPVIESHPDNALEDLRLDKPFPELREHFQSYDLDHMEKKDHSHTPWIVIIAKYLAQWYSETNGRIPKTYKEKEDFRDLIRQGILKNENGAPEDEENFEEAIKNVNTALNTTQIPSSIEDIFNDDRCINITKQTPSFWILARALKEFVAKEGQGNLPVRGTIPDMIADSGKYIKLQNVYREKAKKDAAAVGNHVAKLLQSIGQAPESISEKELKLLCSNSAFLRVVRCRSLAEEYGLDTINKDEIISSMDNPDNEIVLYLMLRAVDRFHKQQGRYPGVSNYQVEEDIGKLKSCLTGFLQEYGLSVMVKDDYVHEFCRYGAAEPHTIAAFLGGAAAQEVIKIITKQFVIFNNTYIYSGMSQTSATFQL
CSN inh: inhibitors of CSN-mediated cullin deneddylation, primary screen, biochemical, fluorescence polarization, uHTS | COP9 signalosome complex subunit 5 (Homo sapiens), Q92905 | Purified CSN, SCF-Nedd8-OG deneddylation | inhibition, % at 12.5 µM | 0.38% of 360,000 active;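 active means pattern-corrected inhibition above about 35%, with an unprinted fluorescence ratio check between 0.5 and 1.5, limit read from the data, passing the limit was not always enough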;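 further: 0% = enzyme with substrate and 100% = substrate without enzyme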
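Assay system: purified human Csn5 enzyme expressed in HEK293T cells; Input: 0.24 nM Csn5 enzyme, final concentration; Reagent: 10 nM SCFSkp2-Nedd8OG; Compound dosing: 12.5 µM single point; Times: reaction 90 min, room temperature; Technique: fluorescence polarization readout.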
Rpn11 inh: Rpn11 (PSMD14) deubiquitinase inhibitors, primary screen, biochemical, fluorescence polarization, uHTS | 26S proteasome non-ATPase regulatory subunit 14 (Homo sapiens), O00487 | human 26S proteasome, Ub4-pepOG fluorescence polarization; 20S core pre-blocked with epoxomicin | inhibition, % at 20 µM | 0.59% of 360,000 active;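 active means inhibition at 20 µM, scaled to each plate's controls, above about 33%, limit read from the data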
Tb MetRS inh: T. brucei MetRS inhibitors, primary screen, biochemical, luminescence; methionyl-tRNA synthetase (Trypanosoma brucei brucei); purified T. brucei MetRS, ATP depletion, Kinase-Glo luminescence; inhibition, % at 11.9 µM; 0.4% of 360,000 active;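 active means inhibition above a per-plate cutoff of the control wells' mean inhibition plus 3 SD, cut at about 5.5% in these data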;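 further: 0% = DMSO wells median and 100% = median of wells with control inhibitor compound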
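Material: parasite MetRS enzyme / Replication: singlicate, one well per compound / Signal: luminescence of leftover ATP / Schedule: 2 h aminoacylation at 25 °C after 15 min preincubation / Medium: HEPES-MgCl2-KCl buffer plus DTT, spermine, BSA, pyrophosphatase / Doses: 11.9 µM single point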
HNF4A DNA FP: change in binding of human HNF4A to DNA, primary screen, biochemical, fluorescence polarization, FITC-DNA. 0.3% of 360,000 active. Hepatocyte nuclear factor 4-alpha (Homo sapiens), P41235. 1 h. activity change, % at 10 µM; in the data active means activity change above about 30%, passing the limit was not always enough
PREPL inh: PREPL enzyme inhibitors, primary screen, biochemical, fluorescence polarization; inhibition, % at 5.96 µM; recombinant PREPL, fluorescence polarization activity-based probe; Prolyl endopeptidase-like (Homo sapiens), Q4J6C6; 0.68% of 320,000 active; in the data active means inhibition above about 43%;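 further: 0% = enzyme with DMSO and 100% = wells lacking enzyme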
Neddyl conf: blockade of NEDD8 conjugation to cullin – biochemical, TR-FRET, single concentration, confirmation | shares compounds with Neddylation inh | TR-FRET cullin neddylation biochemical assay | calls only at 25 µM | 13% of 1,800 active; in the data active means inhibition above about 40%;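 further: neddylation substrate is the cullin 1 ring ligase complex with SKP2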
An asterisk follows results filed as active; i = inactive; . = no result shown; + = active, no number.

SMILES	Neddylation inh	CSN inh	Rpn11 inh	Tb MetRS inh	HNF4A DNA FP	PREPL inh	Neddyl conf
O=C1Nc2ccc(Br)cc2C1(O)c1ccccc1 (stereo unspecified)	4	0	1	0	4	-6	.
CC=C1OC(n2cnc3c(N)ncnc32)C(O)C1O (stereo unspecified)	42*	-4	-1	-1	3	.	i
CCOCCCn1c(=NC(=O)c2cccnc2)c(C(=O)OCC)cc2c(=O)n3ccccc3nc21	.	4	1	0	-1	24	+
C#CCN(C[C@H]1[C@H](OC(=O)Nc2c(C)noc2C)[C@H](OC(=O)Nc2c(C)noc2C)C[C@H]2C(=O)N(c3ccccc3)C(=O)[C@@H]12)S(=O)(=O)c1ccc(C)cc1	-6	-1	10	-1	1	.	.
Cc1cc(C=O)c(C)c2c1[nH]c1ccccc12	40*	7	-1	0	-4	.	i
COc1ccc(-c2cc(C(=O)N3CCN(c4ccccc4O)CC3)c3ccccc3n2)cc1	38	-1	3	0	0	-45	.
O=S(=O)(c1ccc(Cl)cc1)N1c2ccccc2Oc2nc3ccccc3nc21	41*	7	13	-1	3	8	i
Cc1ccc(S(=O)(=O)N2C[C@H]3[C@H]4C(=O)N(c5ccccc5)C(=O)[C@H]4C[C@H](OC(=O)NC4CCCC4)[C@@]3(O)C2)cc1	0	2	7	-1	1	.	.
CC(=O)c1ccc2c(c1)c(C#N)c1ccccc1[n+]2[O-]	41*	-42	-179	-1	-6	.	+
COc1ccc(-c2csc(NC(=O)c3cc(-c4cccs4)nc4ccccc34)n2)c(OC)c1	44*	-8	-4	0	0	-1	i
COc1ccc(N2CCN(C(=O)CNC(=O)c3ccco3)CC2)cc1	-2	-3	3	0	-5	-4	.
COc1ccc(-c2nn(-c3ccccc3)cc2CNCc2cccnc2)c(F)c1	6	-1	-7	-1	-2	4	.
CN(C)Cc1csc(NC(=O)Nc2ccccc2Cc2ccccc2)n1	4	-3	-5	0	-3	.	.
COCC1CCCCN1Cc1cn(-c2ccccc2)nc1-c1ccc2c(c1)OCO2 (stereo unspecified)	45*	5	-4	-1	4	-4	i
COc1cc(/C=N/NC(=O)CSc2cc(C)c(Br)cc2C)ccc1O	-1	0	3	0	-1	-10	.
N#CC1(Nc2ccc(S(N)(=O)=O)cc2)CCCC1	-3	1	-4	0	0	.	.
O=C1CCC(CCC(=O)N2CCCC(C(=O)c3ccc4c5c(cccc35)CC4)C2)=NN1 (stereo unspecified)	34	2	-10	-1	1	7	.
CN(C)CCCNc1ncnc2oc(-c3ccccc3)c(-c3ccccc3)c12	42*	0	-11	0	0	-27	i
Cc1ccc2nc(NC(=O)c3ccco3)sc2c1	33	2	-6	-1	0	-9	.
O=c1/c(=C\c2cc([N+](=O)[O-])cc([N+](=O)[O-])c2O)sc2nc3ccccc3n12	-32	14	.	0	40*	8	.
COCCn1c(=O)[nH]c2cc(C(=O)OC)ccc2c1=O	42*	-3	4	1	3	-1	i
CCCCCc1cc(=O)oc2c(C(CCN3CCCCC3)c3ccc(OC)cc3)c(OC)cc(OC)c12 (stereo unspecified)	.	1	3	0	2	16	.
COC(=O)NNC(=O)CCCOc1ccc(Cl)cc1Cl	0	-13	-25	2	6	8	.
CS(=O)(=O)Nc1ccc(C2=NN(C(=O)c3ccco3)C(c3ccccc3)C2)cc1 (stereo unspecified)	41*	-2	1	0	2	-14	i
Cc1nn(C)c2nc(-c3cccs3)cc(C(F)(F)F)c12	45*	-13	-2	0	0	7	i

Screens: PubChem BioAssay, several laboratories
